According to ChEMBL document CHEMBL3525979, “Combined contributions of impaired hepatic CYP2C11 and intestinal breast cancer resistance protein activities and expression to increased oral glibenclamide exposure in rats with streptozotocin-induced diabetes mellitus” (Drug Metab Dispos, 2012):

Experiments:
[1] = Drug excretion in bile of insulin treated Sprague-Dawley rat model of streptozotocin-induced diabetes mellitus at 10 mg/kg, po by HPLC method; type: ADME, organism-based; set-up: dose 10 mg/kg, route oral; conditions: read-out: Drug excretion
Method in brief: (§1)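 STZ-diabetic (65 mg/kg i.p.), insulin-treated or control rats were dosed with GLB 10 mg/kg orally on day 35 after overnight fast. Urine and feces were collected in metabolic cages at 6-h intervals to 36 h. For bile, the common bile duct was cannulated under pentobarbital and bile collected to 12 h. GLB measured by HPLC-fluorescence and expressed as % of dose.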

[2] = Mean residence time in normal Sprague-Dawley rat at 10 mg/kg, po by HPLC method; type: ADME, organism-based; set-up: dose 10 mg/kg, route oral; conditions: in vivo
Method in brief: (§2)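 Sprague-Dawley rats: diabetes induced by STZ 65 mg/kg i.p. in citrate buffer pH 4.5 (fasting glucose >11.1 mM at day 7). Insulin group received protamine zinc insulin 5 U/kg s.c. twice daily for 4 weeks. On day 35, overnight-fasted rats got GLB 10 mg/kg orally in 0.5% CMC-Na. Plasma GLB measured by HPLC with fluorescence detection (ex 308/em 360 nm). Non-compartmental analysis; n=6-7.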

Liver microsome = test: Apparent hepatic clearance in normal Sprague-Dawley rat liver microsomes assessed per mg protein at 4 uM after 60 mins; type: ADME; conditions: 1 h
Method in brief: (§3)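 Liver microsomes (0.5 mg/mL protein) from control, STZ-diabetic or insulin-treated diabetic rats, 0.01 M phosphate buffer pH 7.4, 4 μM GLB (methanol <1%); 5 min preincubation at 37 °C, started with NADPH regenerating system. Stopped with 1 M HCl at 0, 5, 15, 30, 45, 60 min. GLB depletion measured by HPLC-fluorescence. AUC by linear trapezoid; Clapp = initial dose/AUC0-t; t1/2 = 0.693/terminal slope. Triplicate incubations; 4-5 rats.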

[3] = Apparent oral volume of distribution in Sprague-Dawley rat model of streptozotocin-induced diabetes mellitus at 10 mg/kg, po by HPLC method; type: ADME, organism-based; set-up: dose 10 mg/kg, route oral; conditions: in vivo; method in brief: as §2
[4] = Drug excretion in normal Sprague-Dawley rat feces at 10 mg/kg, po by HPLC method; type: ADME, organism-based; set-up: dose 10 mg/kg, route oral; conditions: faeces, read-out: Drug excretion; method in brief: as §1
[5] = AUC (0 to 60 mins) in normal Sprague-Dawley rat liver microsomes at 4 uM after 60 mins; type: ADME; set-up: time < 1 hr, dose 4 uM; method in brief: as §3
[6] = Drug excretion in normal Sprague-Dawley rat bile at 10 mg/kg, po by HPLC method; type: ADME, organism-based; set-up: dose 10 mg/kg, route oral; conditions: read-out: Drug excretion; method in brief: as §1
Jejunum = test: Drug absorption in streptozotocin-induced diabetes mellitus Sprague-Dawley rat jejunum at 10 ug/ml after 120 mins of in situ single-pass perfusion relative to normal rat; type: ADME, tissue-based; conditions: in vivo, 2 h
Method in brief: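 In situ single-pass jejunal perfusion in anaesthetized control and STZ-diabetic rats. The segment was preperfused with 0.9% saline at 0.2 mL/min, 37 °C, for 20 min, then perfused with K-H buffer containing GLB 10 μg/mL. Effluent was collected at 15-min intervals after a 30-min steady state. Cumulative absorption was calculated from GLB loss (HPLC); n=5.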

[7] = Apparent oral volume of distribution in normal Sprague-Dawley rat at 10 mg/kg, po by HPLC method; type: ADME, organism-based; set-up: dose 10 mg/kg, route oral; conditions: in vivo; method in brief: as §2
[8] = Oral clearance in insulin treated Sprague-Dawley rat model of streptozotocin-induced diabetes mellitus at 10 mg/kg, po by HPLC method; type: ADME, organism-based; set-up: dose 10 mg/kg, route oral; conditions: in vivo
Method in brief: (§4)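 Rats given STZ 65 mg/kg i.p. in citrate buffer pH 4.5 (controls got buffer); diabetic if fasting glucose >11.1 mM at day 7; insulin group got protamine zinc insulin 5 U/kg s.c. twice daily for 4 weeks. On day 35, overnight-fasted rats dosed orally with 10 mg/kg in 0.5% CMC-Na; plasma by ethyl acetate extraction, HPLC fluorescence (ex 308/em 360 nm); non-compartmental analysis; n=6-7, mean ± S.D.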

[9] = AUC (0 to 60 mins) in streptozotocin-induced diabetes mellitus Sprague-Dawley rat liver microsomes at 4 uM after 60 mins; type: ADME; set-up: dose 4 uM, time < 1 hr; method in brief: as §3
[10] = Cmax in normal Sprague-Dawley rat at 10 mg/kg, po by HPLC method; type: ADME, organism-based; set-up: dose 10 mg/kg, route oral; conditions: in vivo; method in brief: as §2
[11] = Mean residence time in Sprague-Dawley rat model of streptozotocin-induced diabetes mellitus at 10 mg/kg, po by HPLC method; type: ADME, organism-based; set-up: dose 10 mg/kg, route oral; conditions: in vivo; method in brief: as §2
[12] = Drug excretion in urine of Sprague-Dawley rat model of streptozotocin-induced diabetes mellitus at 10 mg/kg, po by HPLC method; type: ADME, organism-based; set-up: dose 10 mg/kg, route oral; conditions: read-out: Drug excretion; method in brief: as §1
[13] = Oral clearance in Sprague-Dawley rat model of streptozotocin-induced diabetes mellitus at 10 mg/kg, po by HPLC method; type: ADME, organism-based; set-up: dose 10 mg/kg, route oral; conditions: in vivo; method in brief: as §2
[14] = Tmax in normal Sprague-Dawley rat at 10 mg/kg, po by HPLC method; type: ADME, organism-based; set-up: dose 10 mg/kg, route oral; conditions: in vivo; method in brief: as §4
[15] = AUC (0 to 60 mins) in insulin treated streptozotocin-induced diabetes mellitus Sprague-Dawley rat liver microsomes at 4 uM after 60 mins; type: ADME; set-up: dose 4 uM, time < 1 hr; method in brief: as §3
[16] = Drug excretion in urine of insulin treated Sprague-Dawley rat model of streptozotocin-induced diabetes mellitus at 10 mg/kg, po by HPLC method; type: ADME, organism-based; set-up: dose 10 mg/kg, route oral; conditions: read-out: Drug excretion; method in brief: as §1
[17] = AUC (0 to infinity) in normal Sprague-Dawley rat at 10 mg/kg, po by HPLC method; type: ADME, organism-based; set-up: time infinity, dose 10 mg/kg, route oral; conditions: plasma; method in brief: as §2
[18] = Oral clearance in normal Sprague-Dawley rat at 10 mg/kg, po by HPLC method; type: ADME, organism-based; set-up: dose 10 mg/kg, route oral; conditions: in vivo; method in brief: as §4
[19] = Half life in streptozotocin-induced diabetes mellitus Sprague-Dawley rat liver microsomes at 4 uM after 60 mins; type: ADME; method in brief: as §3
[20] = Half life in insulin treated streptozotocin-induced diabetes mellitus Sprague-Dawley rat liver microsomes at 4 uM after 60 mins; type: ADME; method in brief: as §3
[21] = AUC (0 to infinity) in insulin treated Sprague-Dawley rat model of streptozotocin-induced diabetes mellitus at 10 mg/kg, po by HPLC method; type: ADME, organism-based; set-up: dose 10 mg/kg, route oral, time infinity; conditions: in vivo; method in brief: as §2
[22] = Drug excretion in bile of Sprague-Dawley rat model of streptozotocin-induced diabetes mellitus at 10 mg/kg, po by HPLC method; type: ADME, organism-based; set-up: dose 10 mg/kg, route oral; conditions: read-out: Drug excretion; method in brief: as §1

dose excreted [1]: 0.018% | MRT [2]: 7.23 h | CLH(app) (Liver microsome): 205 µL/min/mg | Vd/F [3]: 6.36 L/kg | dose excreted [4]: 72% | AUC(0-t) at 1 h, 4 µM [5]: 307 ng·h/mL | dose excreted [6]: 0.01% | Drug absorption (Jejunum): 42% | Vd/F [7]: 25.7 L/kg | CL/F [8]: 66.3 mL/min/kg | AUC(0-t) at 1 h, 4 µM [9]: 916 ng·h/mL | Cmax [10]: 350 ng/mL | MRT [11]: 9.28 h | dose excreted [12]: 0.023% | CL/F [13]: 12 mL/min/kg | Tmax [14]: 1.5 h | AUC(0-t) at 1 h, 4 µM [15]: 357 ng·h/mL | dose excreted [16]: 0.019% | AUC(0-inf) [17]: 2610 ng·h/mL | CL/F [18]: 65.5 mL/min/kg | half-life at 4 µM [19]: 0.526 h | half-life at 4 µM [20]: 0.211 h | AUC(0-inf) [21]: 3000 ng·h/mL | dose excreted [22]: 0.097%
SMILES: COc1ccc(Cl)cc1C(=O)NCCc1ccc(S(=O)(=O)NC(=O)NC2CCCCC2)cc1 [GLYBURIDE]
